Values after ≈ are worked out from the molar mass of the structure shown. Active and inactive are the calls of the source. The rule behind the calls is not given here.
Tested on: not listed separately
Test: Inhibition of 7,12-dimethylbenz[a]anthracene-induced preneoplastic lesions in a BALB/c mouse mammary gland culture at 10 ug/mL treated for 10 days before DMBA-challenge measured after 14 days
Assay type: functional, tissue-based
Settings: not given
In short: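 BALB/c female mice were primed 9 days with estradiol (1 µg) and progesterone (1 mg). Second thoracic mammary glands were cultured 10 days at 37 °C in 95% O2/5% CO2 in Waymouth's 752/1 MB medium with insulin, prolactin, aldosterone and hydrocortisone. DMBA 2 µg/mL was given at 72–96 h and compounds on days 1–10. Glands then regressed 14 days with insulin only and were scored for lesion incidence. % inhibition is relative to the DMBA control.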

`C=C1C(=O)O[C@@H]2/C=C(/C)C(=O)[C@@H]3O[C@H]3[C@](C)(O)C[C@@H](OC(=O)C(C)C)[C@@H]12` and `C=C1C(=O)O[C@@H]2/C=C(/C)C(=O)/C=C/[C@](C)(O)C[C@@H](OC(=O)C(C)C)[C@@H]12` [TAGITININ C] are the same in % inhibition: 44.4% for the first, 44.4% for the second.

Compared with `C=C1C(=O)O[C@H]2[C@H]1[C@H](OC(=O)C(C)C)C[C@@]1(C)[C@H](O)C[C@H](OC(C)=O)C(=C)[C@H]21`, `C=C1C(=O)O[C@H]2[C@H]1[C@H](OC(=O)C(C)C)C[C@@]1(C)[C@H](O)C[C@H](OC(C)=O)[C@@](C)(O)[C@H]21` [TITHOFOLINOLIDE] is lower in % inhibition: 63% for the first, 40.2% for the second.

`C=C1C(=O)O[C@H]2[C@H]1[C@H](OC(=O)C(C)C)C[C@@](C)(O)[C@@H]1CC(=O)[C@@](C)(O)[C@H]21` gave a % inhibition of 48.7%.

Tested on: Col2
Test: Antiproliferative activity against human Col2 cells after 3 days by sulforhodamine B assay
Assay type: functional, cell-based
Settings: not given
In short: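 Col2 human colon cancer cells grown in MEME with 10% NEAA, antibiotic-antimycotic and 10% FBS at 37 °C, 5% CO2. Exponentially growing cells were added to wells containing compounds in DMSO and grown 3 days. Cells were then TCA-fixed and stained with 0.4% SRB in 1% acetic acid, and the dye was solubilized in 0.1 M Tris. Absorbance read at 515 nm; % growth calculated against day-0 and DMSO-control absorbances.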

In the case of `C=C(C(=O)OC)[C@@H]1CC[C@@]2(C)CC[C@@H](OC(C)=O)[C@@](C)(O)[C@@H]2C1`, the Activity was “inactive”.
In the case of `C=C1C(=O)O[C@@H]2C[C@H](C)[C@@]3(O)C[C@H](O)[C@@](C)(C[C@@H](OC(=O)C(C)C)[C@@H]12)O3`, the Activity was “inactive”.
With `C=C1C(=O)O[C@@H]2C[C@H](C)[C@@]3(O)CC[C@@](C)(C[C@@H](OC(=O)C(C)C)[C@@H]12)O3` the Activity was “inactive”.

Same assay, conditions: Col2, 72 h

First: C=C1C(=O)O[C@@H]2/C=C(/C)C(=O)[C@@H]3O[C@H]3[C@](C)(O)C[C@@H](OC(=O)C(C)C)[C@@H]12
Second: C=C1C(=O)O[C@@H]2/C=C(/C)C(=O)/C=C/[C@](C)(O)C[C@@H](OC(=O)C(C)C)[C@@H]12 [TAGITININ C]
The IC50 of the first is 2.4-fold higher: 1.7 µg/mL (≈ 4.67 µM) for the first, 0.7 µg/mL (≈ 2.01 µM) for the second.

Compared with `C=C1C(=O)O[C@H]2[C@H]1[C@H](OC(=O)C(C)C)C[C@@]1(C)[C@H](O)C[C@H](OC(C)=O)C(=C)[C@H]21`, `C=C1C(=O)O[C@H]2[C@H]1[C@H](OC(=O)C(C)C)C[C@@]1(C)[C@H](O)C[C@H](OC(C)=O)[C@@](C)(O)[C@H]21` [TITHOFOLINOLIDE] is higher in IC50: 5.9 µg/mL (≈ 15 µM) for the first, greater than 20 µg/mL for the second.

Compared with `COC(=O)/C=C/[C@@H]1CC[C@@]2(C)CC[C@@H](OC(C)=O)[C@@](C)(O)[C@@H]2C1`, `C=C1C(=O)O[C@H]2[C@H]1[C@H](OC(=O)C(C)C)C[C@@](C)(O)[C@@H]1CC(=O)[C@@](C)(O)[C@H]21` is lower in IC50: greater than 20 µg/mL for the first, 18.9 µg/mL (≈ 51.6 µM) for the second.

In the case of `C=C1C(=O)O[C@@H]2C[C@H](C)[C@]3(O)O[C@@](C)(C[C@H]3O)C[C@@H](OC(=O)C(C)C)[C@@H]12`, the IC50 was greater than 20 µg/mL.

Tested on: HL-60
Test: Induction of cell differentiation of human HL60 cells at 4 ug/mL after 4 days by non-specific esterase determination
Assay type: functional, cell-based
Settings: not given
In short: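 HL-60 cells kept in RPMI 1640 with 10% fetal calf serum and penicillin/streptomycin at 37 °C, 5% CO2. Cells at 1.2 × 10^5 cells/mL, preincubated 18 h, then added to compounds in DMSO (final 0.1% v/v). After 4 days, α-naphthyl acetate esterase was stained cytochemically, ≥200 cells counted microscopically in duplicate, and the % differentiated cells recorded.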

With `C=C(C(=O)OC)[C@@H]1CC[C@@]2(C)CC[C@@H](OC(C)=O)[C@@](C)(O)[C@@H]2C1` the Activity was “inactive”.
For `C=C1C(=O)O[C@@H]2C[C@H](C)[C@@]3(O)C[C@H](O)[C@@](C)(C[C@@H](OC(=O)C(C)C)[C@@H]12)O3`, the Activity was “inactive”.
With `C=C1C(=O)O[C@@H]2C[C@H](C)[C@@]3(O)CC[C@@](C)(C[C@@H](OC(=O)C(C)C)[C@@H]12)O3` the Activity was “inactive”.

Same assay, conditions: HL-60, 96 h

Going from `C=C1C(=O)O[C@@H]2/C=C(/C)C(=O)[C@@H]3O[C@H]3[C@](C)(O)C[C@@H](OC(=O)C(C)C)[C@@H]12` to `C=C1C(=O)O[C@@H]2/C=C(/C)C(=O)/C=C/[C@](C)(O)C[C@@H](OC(=O)C(C)C)[C@@H]12` [TAGITININ C], the % differentiation rises from less than 10% to 20%.

Going from `C=C1C(=O)O[C@H]2[C@H]1[C@H](OC(=O)C(C)C)C[C@@]1(C)[C@H](O)C[C@H](OC(C)=O)C(=C)[C@H]21` to `C=C1C(=O)O[C@H]2[C@H]1[C@H](OC(=O)C(C)C)C[C@@]1(C)[C@H](O)C[C@H](OC(C)=O)[C@@](C)(O)[C@H]21` [TITHOFOLINOLIDE], the % differentiation rises from 33.9% to 37.4%.

Going from `COC(=O)/C=C/[C@@H]1CC[C@@]2(C)CC[C@@H](OC(C)=O)[C@@](C)(O)[C@@H]2C1` to `C=C1C(=O)O[C@H]2[C@H]1[C@H](OC(=O)C(C)C)C[C@@](C)(O)[C@@H]1CC(=O)[C@@](C)(O)[C@H]21`, the % differentiation rises from less than 10% to 32.4%.

Work on `C=C1C(=O)O[C@@H]2C[C@H](C)[C@]3(O)O[C@@](C)(C[C@H]3O)C[C@@H](OC(=O)C(C)C)[C@@H]12` yielded a % differentiation of less than 10%.

From ChEMBL document CHEMBL1148122, “Sesquiterpenoids from Tithonia diversifolia with potential cancer chemopreventive activity” (J Nat Prod, 2002)
